# Source: PubChem BioAssay AID1453 (NMMLSC, 2008)
# The list shows a part of the results. Values without a mark were called inactive.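 Rule for the calls: active = inhibition above 50%; inactive = the rest.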
# Target: Broad substrate specificity ATP-binding cassette transporter ABCG2 (Homo sapiens) (UniProt Q9UNQ0)
# Test: blockers of JC-1 export by ABCG2 – single point, IgMXP3 cells, ABCB1 counter-screen paired, confirmation (AID 1453);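 note: 0% = DMSO wells and 100% = nicardipine pump inhibitor wells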
# Settings: JC-1 efflux, flow cytometry, at 6.6 µM, active compounds read high
# How it was run: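 Assay system: drug-resistant IgMXP3 cells expressing human ABCG2; Input: 3 million cells per mL final in well; Reagent: JC-1 substrate; Doses: single test compound dose, 6.6 µM final; Times: 10 min end-over-end mixing at 25 °C before reading; Technique: high-throughput flow cytometry, JC-1 green median fluorescence, 530 ± 20 nm.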
# Broad substrate specificity ATP-binding cassette transporter ABCG2 (Homo sapiens), sequence (Q9UNQ0 whole entry, looked up): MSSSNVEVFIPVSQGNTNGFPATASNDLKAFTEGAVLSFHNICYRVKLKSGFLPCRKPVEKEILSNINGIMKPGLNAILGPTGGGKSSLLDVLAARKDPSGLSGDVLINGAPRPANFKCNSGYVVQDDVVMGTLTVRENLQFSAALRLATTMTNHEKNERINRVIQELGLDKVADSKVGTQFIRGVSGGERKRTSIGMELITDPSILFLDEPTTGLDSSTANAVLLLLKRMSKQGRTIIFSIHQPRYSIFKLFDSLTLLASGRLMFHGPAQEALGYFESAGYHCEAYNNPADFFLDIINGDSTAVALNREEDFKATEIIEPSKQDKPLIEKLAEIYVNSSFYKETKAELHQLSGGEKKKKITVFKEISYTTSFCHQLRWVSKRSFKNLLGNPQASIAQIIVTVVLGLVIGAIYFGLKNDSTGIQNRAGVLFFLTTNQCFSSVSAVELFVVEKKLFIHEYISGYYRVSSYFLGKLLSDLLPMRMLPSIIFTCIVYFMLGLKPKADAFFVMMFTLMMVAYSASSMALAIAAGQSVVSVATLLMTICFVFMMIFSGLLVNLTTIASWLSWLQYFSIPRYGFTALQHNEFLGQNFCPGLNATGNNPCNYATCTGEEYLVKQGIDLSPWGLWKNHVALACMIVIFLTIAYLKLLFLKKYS
row,SMILES,inhibition
1,Cc1c(CCOC(=O)CC23CC4CC(CC(C)(C4)C2)C3)sc[n+]1Cc1ccc([N+](=O)[O-])cc1,27.4%
2,O=C(Cc1c[nH]c2ccccc12)N/N=C/c1cccc(F)c1,19.6%
3,Cc1ccc(OCC(O)CN2CCN(CC(O)COc3ccc(C)cc3Cl)CC2)c(Cl)c1 (stereo not drawn),8.02%
4,CCOCC(=O)Nc1sc2c(c1C(=O)OCC)CCCC2,38.7%
5,CCN1/C(=C/c2ccc3ccc(C)cc3[n+]2CC)Sc2ccccc21,31.6%
6,CCOC(=O)c1sc(NC(=O)CSc2nnc(-c3ccco3)o2)c(C(=O)OCC)c1C,37%
7,Cc1ccc(-n2c(SCC(=O)Nc3ncc(Cl)cc3Cl)nc3ccccc32)cc1,28.9%
8,Cc1cccc2cc(CN(Cc3cccs3)C(c3nnnn3C3CCCC3)C(C)C)c(=O)[nH]c12 (stereo not drawn),39.9%
9,COc1ccc(C)cc1NC(=O)C(Sc1ccccc1)c1ccccc1 (stereo not drawn),10.9%
10,COc1ccc(-n2c(C)cc(C(=O)COC(=O)c3cc(OC)c(OC)cc3NC(=O)c3cccs3)c2C)cc1,14.8%
11,C/C(=N\Nc1ncc(Cl)cc1Cl)c1ccc(S(=O)(=O)NCc2ccco2)cc1,21.6%
12,C=CCn1c(SCCOc2ccc(OC)cc2)nnc1C(NC(=O)c1ccc(OC)cc1)C(C)C (stereo not drawn),15.5%
13,COc1cccc(NC(=O)c2ccc(Cn3cc([N+](=O)[O-])cn3)o2)c1,21.8%
